# Measurements reported in ChEMBL document CHEMBL2157865, “Novel 3-substituted-1-aryl-5-phenyl-6-anilinopyrazolo[3,4-d]pyrimidin-4-ones: docking, synthesis and pharmacological evaluation as a potential anti-inflammatory agents” (Bioorg Med Chem Lett, 2012).
# Tests used:
# [1] = system: Rattus norvegicus; experiment: Antiinflammatory activity in Wistar albino rat assessed as inhibition of carrageenan-induced paw edema at 25 mg/kg, po after 1 hr (reference value: 0.85 +/- 0.01%); assay type: functional
# [2] = system: Rattus norvegicus; experiment: Antiinflammatory activity in Wistar albino rat assessed as inhibition of carrageenan-induced paw edema at 25 mg/kg, po after 2 hrs (reference value: 1.11 +/- 0.02%); assay type: functional
# [3] = system: Rattus norvegicus; experiment: Antiinflammatory activity in Wistar albino rat assessed as inhibition of carrageenan-induced paw edema at 25 mg/kg, po after 3 hrs (reference value: 1.08 +/- 0.41%); assay type: functional
# [4] = system: Rattus norvegicus; experiment: Toxicity in Wistar albino rat assessed as ulcer index at 75 mg/kg/day, po administered for 4 days measured after 12 hrs fasting post-last dose; assay type: organism-based; parameters: route oral; details: in vivo
# How it was run: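 Male Wistar albino rats, 170–200 g, six per group, with control and standard groups. Compounds suspended in 1% w/v Tween 80 in water and dosed orally at 75 mg/kg/day on all 4 days. Rats fasted 12 h after last dose, then decapitated. Stomach opened along greater curvature and washed with distilled water and Krebs solution. Gastric lesions counted and ulcer index calculated per Szelenyi and Thiemer.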
compound,measurement,setting,value
CSc1nn(-c2ccccc2)c2nc(Nc3ccccc3)n(-c3ccccc3)c(=O)c12,inhibition in vivo at 25 mg/kg,[1],46.1%
same,inhibition in vivo at 25 mg/kg,[2],36.6%
same,inhibition in vivo at 25 mg/kg,[3],25.4%
same,UI,[4],4.66
CSc1nn(-c2ccc([N+](=O)[O-])cc2)c2nc(Nc3ccccc3)n(-c3ccccc3)c(=O)c12,inhibition in vivo at 25 mg/kg,[1],42.1%
same,inhibition in vivo at 25 mg/kg,[2],37.7%
same,inhibition in vivo at 25 mg/kg,[3],26.6%
same,UI,[4],7.5
CSc1nn(-c2ccc(S(N)(=O)=O)cc2)c2nc(Nc3ccccc3)n(-c3ccccc3)c(=O)c12,inhibition in vivo at 25 mg/kg,[1],68.8%
same,inhibition in vivo at 25 mg/kg,[2],54.1%
same,inhibition in vivo at 25 mg/kg,[3],35.2%
same,UI,[4],7.83
O=c1c2c(Nc3ccccc3)nn(-c3ccccc3)c2nc(Nc2ccccc2)n1-c1ccccc1,inhibition in vivo at 25 mg/kg,[1],48.1%
same,inhibition in vivo at 25 mg/kg,[2],43.4%
same,inhibition in vivo at 25 mg/kg,[3],17.1%
O=c1c2c(Nc3ccccc3)nn(-c3ccc([N+](=O)[O-])cc3)c2nc(Nc2ccccc2)n1-c1ccccc1,inhibition in vivo at 25 mg/kg,[1],43.9%
same,inhibition in vivo at 25 mg/kg,[2],40.8%
same,inhibition in vivo at 25 mg/kg,[3],14.1%
NS(=O)(=O)c1ccc(-n2nc(Nc3ccccc3)c3c(=O)n(-c4ccccc4)c(Nc4ccccc4)nc32)cc1,inhibition in vivo at 25 mg/kg,[1],60.2%
same,inhibition in vivo at 25 mg/kg,[2],54.8%
same,inhibition in vivo at 25 mg/kg,[3],39.6%
O=c1c2c(Nc3ccc([N+](=O)[O-])cc3)nn(-c3ccccc3)c2nc(Nc2ccccc2)n1-c1ccccc1,inhibition in vivo at 25 mg/kg,[1],29.4%
same,inhibition in vivo at 25 mg/kg,[2],29%
same,inhibition in vivo at 25 mg/kg,[3],15.1%
O=c1c2c(Nc3ccc([N+](=O)[O-])cc3)nn(-c3ccc([N+](=O)[O-])cc3)c2nc(Nc2ccccc2)n1-c1ccccc1,inhibition in vivo at 25 mg/kg,[1],23.9%
same,inhibition in vivo at 25 mg/kg,[2],19.4%
same,inhibition in vivo at 25 mg/kg,[3],16.8%
NS(=O)(=O)c1ccc(-n2nc(Nc3ccc([N+](=O)[O-])cc3)c3c(=O)n(-c4ccccc4)c(Nc4ccccc4)nc32)cc1,inhibition in vivo at 25 mg/kg,[1],67%
same,inhibition in vivo at 25 mg/kg,[2],55.3%
same,inhibition in vivo at 25 mg/kg,[3],39.1%
Cc1ccc(Nc2nn(-c3ccccc3)c3nc(Nc4ccccc4)n(-c4ccccc4)c(=O)c23)cc1,inhibition in vivo at 25 mg/kg,[1],55.7%
same,inhibition in vivo at 25 mg/kg,[2],53.4%
same,inhibition in vivo at 25 mg/kg,[3],32.9%
same,UI,[4],3.2
Cc1ccc(Nc2nn(-c3ccc([N+](=O)[O-])cc3)c3nc(Nc4ccccc4)n(-c4ccccc4)c(=O)c23)cc1,inhibition in vivo at 25 mg/kg,[1],46.6%
same,inhibition in vivo at 25 mg/kg,[2],39.8%
same,inhibition in vivo at 25 mg/kg,[3],30.2%
same,UI,[4],16.72
Cc1ccc(Nc2nn(-c3ccc(S(N)(=O)=O)cc3)c3nc(Nc4ccccc4)n(-c4ccccc4)c(=O)c23)cc1,inhibition in vivo at 25 mg/kg,[1],77%
same,inhibition in vivo at 25 mg/kg,[2],63.4%
same,inhibition in vivo at 25 mg/kg,[3],43.7%
same,UI,[4],9.5
O=c1c2c(Nc3ccc(Cl)cc3)nn(-c3ccccc3)c2nc(Nc2ccccc2)n1-c1ccccc1,inhibition in vivo at 25 mg/kg,[1],47.5%
same,inhibition in vivo at 25 mg/kg,[2],44%
same,inhibition in vivo at 25 mg/kg,[3],28.6%
O=c1c2c(Nc3ccc(Cl)cc3)nn(-c3ccc([N+](=O)[O-])cc3)c2nc(Nc2ccccc2)n1-c1ccccc1,inhibition in vivo at 25 mg/kg,[1],39.6%
same,inhibition in vivo at 25 mg/kg,[2],39%
same,inhibition in vivo at 25 mg/kg,[3],20.6%
NS(=O)(=O)c1ccc(-n2nc(Nc3ccc(Cl)cc3)c3c(=O)n(-c4ccccc4)c(Nc4ccccc4)nc32)cc1,inhibition in vivo at 25 mg/kg,[1],69.8%
same,inhibition in vivo at 25 mg/kg,[2],56.3%
same,inhibition in vivo at 25 mg/kg,[3],38.3%
Cc1ccc(-c2cc(C(F)(F)F)nn2-c2ccc(S(N)(=O)=O)cc2)cc1 [CELECOXIB],inhibition in vivo at 25 mg/kg,[1],78.1%
same,inhibition in vivo at 25 mg/kg,[2],58.6%
same,inhibition in vivo at 25 mg/kg,[3],39.6%
same,UI,[4],9.58
O=C([O-])Cc1ccccc1Nc1c(Cl)cccc1Cl.[Na+] [DICLOFENAC SODIUM],inhibition in vivo at 25 mg/kg,[1],75.8%
same,inhibition in vivo at 25 mg/kg,[2],57.2%
same,inhibition in vivo at 25 mg/kg,[3],42.8%
same,UI,[4],39.17
